Active and inactive are the calls of the source. No cut-off for these calls is given here.
What was measured:
[1] = test system: Trypanosoma brucei brucei; test: Antiparasitic activity against bloodstream trypomastigote stage of wild type Trypanosoma brucei brucei Lister 427 at 100 uM after 48 hrs by resazurin dye based fluorescence assay; assay type: functional, organism-based
[2] = test system: Trypanosoma brucei brucei; test: Resistance factor, ratio of EC50 for diminazene, pentamidine and melaminophenyl arsenical-resistant bloodstream trypomastigote stage of Trypanosoma brucei brucei B48 harboring TbAT1 deletions to EC50 for bloodstream trypomastigote stage of wild-type Trypanosoma brucei brucei Lister 427; assay type: functional
[3] = Cytotoxicity against HEK293T cells after 30 hrs by resazurin dye based fluorescence assay; assay type: cell-based, HEK-293T; details: human
Outline: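 Cytotoxicity was measured on human embryonic kidney (HEK) cells and reported as CC50. Values are the mean of 3 experiments ± SEM.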

[4] = biological target: Alternative oxidase, mitochondrial (Trypanosoma brucei brucei, UniProt Q26710); test: Inhibition of recombinant Trypanosoma brucei brucei alternative oxidase using ubiquinol-1 as substrate incubated for 2 mins followed by substrate addition by spectrophotometric method
Outline: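 The assay measured inhibition of the ubiquinol oxidase activity of purified recombinant ∆MTS-TAO from T. b. brucei.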

[5] = Selectivity index, ratio of CC50 for HEK293T cells to EC50 for bloodstream trypomastigote stage of wild type Trypanosoma brucei brucei Lister 427; assay type: toxicity; details: human; read-out: Ratio CC50/EC50
Outline: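 The selectivity index was calculated as CC50 in HEK cells divided by EC50 against wild-type T. b. brucei s427 bloodstream trypomastigotes.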

[6] = test system: Trypanosoma brucei brucei; test: Antiparasitic activity against bloodstream trypomastigote stage of wild type Trypanosoma brucei brucei Lister 427 after 48 hrs by resazurin dye based fluorescence assay; assay type: functional, organism-based; details: for EC50: Lister 427, 48 h
Outline: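 Bloodstream trypomastigotes of T. b. brucei s427 (wild type) were tested, both with and without glycerol. EC50 values are the mean of 3 experiments ± SEM.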

[7] = Dissociation constant, pKa of the compound; assay type: physicochemical
[8] = test system: Trypanosoma brucei brucei; test: Resistant factor, ratio of EC50 for pentamidine-resistant bloodstream trypomastigote stage of Trypanosoma brucei brucei harboring AQP1 to 3 deletions to EC50 for bloodstream trypomastigote stage of wild-type Trypanosoma brucei brucei Lister 427 in presence of glycerol; assay type: functional
[9] = test system: Trypanosoma brucei brucei; test: Resistant factor, ratio of EC50 for bloodstream trypomastigote stage of wild-type Trypanosoma brucei brucei Lister 427 assessed as inhibition of respiration in presence of glycerol to EC50 for bloodstream trypomastigote stage of wild-type Trypanosoma brucei brucei Lister 427 assessed as inhibition of respiration in absence of glycerol; assay type: functional

Alternative oxidase, mitochondrial, sequence (Q26710 whole entry): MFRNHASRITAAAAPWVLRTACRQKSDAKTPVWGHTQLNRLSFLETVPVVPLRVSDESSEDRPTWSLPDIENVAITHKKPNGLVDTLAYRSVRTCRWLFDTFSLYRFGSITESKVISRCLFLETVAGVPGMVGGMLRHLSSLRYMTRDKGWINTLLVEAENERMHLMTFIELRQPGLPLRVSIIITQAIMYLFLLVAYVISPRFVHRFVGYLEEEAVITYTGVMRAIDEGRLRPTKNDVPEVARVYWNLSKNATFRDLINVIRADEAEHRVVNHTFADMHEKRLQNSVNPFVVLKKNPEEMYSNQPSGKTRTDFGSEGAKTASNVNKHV

| SMILES | Activity [1] | Ratio EC50 [2] | CC50 at 30 h [3] [nM] | IC50 [4] [nM] | selectivity ratio [5] | EC50 [6] [nM] | pKa [7] | Ratio EC50 [8] | Ratio EC50 [9] | Activity [6] |
| --- | --- | --- | --- | --- | --- | --- | --- | --- | --- | --- |
| COC(=O)c1ccc(OC/C(C)=C/CC/C(C)=C/CO)cc1C | inactive | <1 | > 100000 | 1690 | – | – | – | – | – | – |
| Cc1cc(OCCCCCCCCCCCCC[n+]2cccc3ccccc32)ccc1C(=O)O.[Br-] | – | <1 | 24400 | > 5000 | 2.3 | 10600 | – | – | – | – |
| O=Cc1ccc(OCCCCCCCCCCCCC[n+]2cccc3ccccc32)cc1O | – | – | > 200000 | 1230 | > 114 | 1750 | – | – | – | – |
| C/C(=C\CO)CC/C=C(\C)COc1ccc(C(=O)O)c(F)c1 | inactive | <1 | – | 1100 | – | – | < 5 | – | – | – |
| COC(=O)c1ccc(OC/C(C)=C/CC/C(C)=C/CO)cc1F | inactive | <1 | > 100000 | > 5000 | – | – | – | – | – | – |
| C/C(=C\CO)CC/C=C(\C)CC/C=C(\C)COc1cc(C)c(C(=O)O)c(O)c1 | inactive | <1 | – | 3.1 | – | – | < 5 | – | – | – |
| O=C(O)c1ccc(OCCCCCCCCCCCCC[P+](c2ccccc2)(c2ccccc2)c2ccccc2)cc1F.[Br-] | – | <1 | 8350 | > 5000 | 225 | 37 | – | >2 | – | – |
| COC(=O)c1ccc(OCCCCCCCCCCCCC[n+]2cccc3ccccc32)cc1F.[Br-] | – | <1 | 3360 | > 5000 | 1.4 | 2400 | – | – | <1 | – |
| COC(=O)c1c(C)cc(OCCCCCCCCCCCCC[P+](c2ccccc2)(c2ccccc2)c2ccccc2)cc1O.[Br-] | – | <1 | – | – | – | – | – | >2 | – | – |
| CC(=O)OC/C=C(\C)CC/C=C(\C)COC(=O)c1ccc(O)cc1O | – | <1 | > 20000 | 9.1 | – | – | – | – | <1 | – |
| C/C(=C\CO)CC/C=C(\C)COc1ccc(C(=O)O)c(C)c1 | inactive | <1 | – | 920 | – | – | < 5 | – | – | – |
| COC(=O)c1cc(OCCCCCCCCCCCCC[P+](c2ccccc2)(c2ccccc2)c2ccccc2)ccc1O.[Br-] | – | <1 | 640 | 12 | – | 28 | – | – | – | – |
| COC(=O)c1ccc(OCCCCCCCCCCCCC[P+](c2ccccc2)(c2ccccc2)c2ccccc2)cc1F.[Br-] | – | <1 | 220 | 740 | 4.5 | 50 | – | >2 | – | – |
| CCOC(=O)c1ccc(OC/C(C)=C/CC/C(C)=C/CO)cc1O | – | <1 | – | > 5000 | – | – | – | – | – | – |
| COC(=O)c1ccc(OCCCCCCCCCCCCCBr)cc1O | – | <1 | 28600 | > 5000 | 3.5 | 8100 | – | – | <1 | – |
| CCOC(=O)c1c(C)cc(OCCCCCCCCCCCCCBr)cc1O | – | <1 | 29600 | > 5000 | 3.3 | 8900 | – | – | <1 | – |
| COC(=O)c1ccc(OCCCCCCCCCCCCCBr)cc1F | – | <1 | – | – | – | – | – | – | – | inactive |
| COC(=O)c1ccc(OCCCCCCCCCCCCC[P+](c2ccccc2)(c2ccccc2)c2ccccc2)cc1O.[Br-] | – | <1 | – | 15 | – | 18 | – | – | – | – |
| O=C(O)c1ccc(OCCCCCCCCCCCCC[P+](c2ccccc2)(c2ccccc2)c2ccccc2)cc1O.[Br-] | – | <1 | 19600 | > 5000 | 227 | 86 | – | >2 | – | – |

| SMILES | Activity [1] | Ratio EC50 [2] | CC50 at 30 h [3] [nM] | IC50 [4] [nM] | selectivity ratio [5] | EC50 [6] [nM] | pKa [7] | Ratio EC50 [8] | Ratio EC50 [9] | Activity [6] |
| --- | --- | --- | --- | --- | --- | --- | --- | --- | --- | --- |
| COC(=O)c1ccc(OCCCCCCCCCCCCC[n+]2cccc3ccccc32)cc1C.[Br-] | – | <1 | 300 | > 5000 | 1.9 | 160 | – | – | – | – |
| CC(=O)OC/C=C(\C)CC/C=C(\C)COC(=O)c1ccc(OC/C(C)=C/CC/C(C)=C/COC(C)=O)cc1O | – | <1 | – | > 5000 | – | – | – | – | – | – |
| COC(=O)c1ccc(OC/C(C)=C/CC/C(C)=C/CO)cc1O | – | <1 | – | – | – | – | – | – | – | – |
| COC(=O)c1ccc(OC/C(C)=C/CC/C(C)=C/COC(C)=O)cc1F | – | <1 | – | – | – | – | – | – | – | – |
| C/C(=C\CO)CC/C=C(\C)COc1ccc(C(=O)O)cc1 | inactive | <1 | – | 2400 | – | – | < 5 | – | – | – |
| COC(=O)c1ccc(OC/C(C)=C/CC/C(C)=C/COC(C)=O)cc1O | – | <1 | 31800 | > 5000 | 1.7 | 19300 | – | – | – | – |
| COC(=O)c1ccc(OCCCCCCCCCCCCCBr)cc1C | – | <1 | – | – | – | – | – | – | – | inactive |
| O=C(O)c1ccc(OCCCCCCCCCC[P+](c2ccccc2)(c2ccccc2)c2ccccc2)cc1O.[Br-] | – | <1 | 8200 | > 5000 | 11 | 730 | – | – | <1 | – |
| COC(=O)c1ccc(OCCCCCCCCCCCCC[P+](c2ccccc2)(c2ccccc2)c2ccccc2)cc1C.[Br-] | – | <1 | 350 | > 5000 | 19 | 18 | – | >2 | – | – |
| COC(=O)c1ccc(OCCCCCCCCCC[P+](c2ccccc2)(c2ccccc2)c2ccccc2)cc1O.[Br-] | – | <1 | 440 | > 5000 | 184 | 2 | – | – | – | – |
| Cc1cc(OCCCCCCCCCCCCC[P+](c2ccccc2)(c2ccccc2)c2ccccc2)ccc1C(=O)O.[Br-] | – | <1 | 4240 | > 5000 | 22 | 190 | – | – | <1 | – |
| O=C(NO)c1ccccc1O [SALICYLHYDROXAMIC ACID] | – | – | – | – | – | 62900 | – | – | – | – |
| COC(=O)c1ccc(OC/C(C)=C/CC/C(C)=C/COC(C)=O)cc1C | – | <1 | 45100 | > 5000 | 2.7 | 17000 | – | – | – | – |
| CCOC(=O)c1c(C)cc(OC/C(C)=C/CC/C(C)=C/CC/C(C)=C/COC(C)=O)cc1O | – | <1 | 20800 | > 5000 | 3.1 | 6600 | – | – | – | – |
| O=Cc1ccc(OCCCCCCCCCCCCCBr)cc1O | – | – | – | 73 | – | 17600 | – | – | – | – |
| COc1cc(OCCCCCCCCCCCCCBr)cc(O)c1C=O | inactive | <1 | – | 2300 | – | – | – | – | – | – |
| CCOC(=O)c1c(C)cc(OCCCCCCCCCCCCC[n+]2cccc3ccccc32)cc1O.[Br-] | – | <1 | 610 | > 5000 | 2.1 | 290 | – | – | – | – |
| N=C(N)c1ccc(OCCCCCOc2ccc(C(=N)N)cc2)cc1 [PENTAMIDINE] | – | – | – | – | – | 4.2 | – | – | – | – |
